Source: PubChem (Sanford-Burnham Center for Chemical Genomics)
Sampled rows, rich in hits. Any-hit rate of the full collection: about 2.9%.
SENP6 block = inhibitors of human SENP6 protease; Q9GZR1; Recombinant SENP6 catalytic domain, aminoluciferin luminescence; inhibition, % at 10 µM; 330,000 compounds, 1.8% hits; AID 2599;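 active means inhibition above about 50% at the single tested dose, limit read from the data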
SENP8 block-1 = blocks the human protease SENP8; Q96LD8; purified SENP8, Z-RLRGG-aminoluciferin cleavage, luminescence; inhibition, % at 10 µM; 330,000 compounds, 1.2% hits; AID 2540; in the data active means inhibition above about 50%
Target sequence (Q96LD8 whole entry, looked up): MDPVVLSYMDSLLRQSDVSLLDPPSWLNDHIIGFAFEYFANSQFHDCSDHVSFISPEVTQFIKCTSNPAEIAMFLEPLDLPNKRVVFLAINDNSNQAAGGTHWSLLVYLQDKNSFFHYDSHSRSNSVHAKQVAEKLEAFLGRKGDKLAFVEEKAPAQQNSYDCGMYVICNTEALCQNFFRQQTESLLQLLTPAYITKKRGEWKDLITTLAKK
SENP8 block-2 = SENP8 (human) protease inhibition; Q96LD8; inhibition, % at 20 µM; recombinant SENP8, Nedd8 substrate fluorescence; 360,000 compounds, 0.64% hits; in the data active means inhibition mostly above about 40%, no sharp cut-off; inactive means mostly below about 27%
SENP1 FRET inh = SENP1 (human) catalytic domain inhibition; recombinant SENP1 catalytic domain, CyPet-SUMO1-YPet FRET cleavage; 360,000 compounds, 0.21% hits; inhibition, % at 10 µM; AID 624204; Q9P0U3;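 active means inhibition at least 30% at 10 µM, raw YFP signal under a set limit, fluorescence ratio 0.5 to 1.5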
Target sequence (Q9P0U3 419-644 limits assumed): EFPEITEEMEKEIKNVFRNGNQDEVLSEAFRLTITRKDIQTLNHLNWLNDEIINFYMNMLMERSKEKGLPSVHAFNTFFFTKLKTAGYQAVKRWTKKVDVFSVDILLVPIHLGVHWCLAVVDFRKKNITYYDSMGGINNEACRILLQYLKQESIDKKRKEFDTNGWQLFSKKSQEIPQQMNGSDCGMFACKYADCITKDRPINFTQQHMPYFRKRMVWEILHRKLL
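Test system: recombinant human SENP1 catalytic domain, His6-tagged / Medium: pH 8 Tris buffer with EDTA, NaCl, BME, BSA, NP40, catalase / Also added: SUMO1 FRET substrate flanked by Cypet and Ypet, 25 nM / Times: 50 min reaction at room temperature / Signal: FRET, CFP and YFP emission / Control set: no-enzyme low control and enzyme-plus-DMSO high control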
Apaf1 inhib = blocks human Apaf-1 apoptosome activity | inhibition, % at 20 µM | reconstituted apoptosome caspase-3 activity, DEVD-Rh110 fluorescence | 330,000 compounds, 0.71% hits | O14727; active means inhibition of at least 40% at 20 µM
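Material: reconstituted apoptosome with Apaf-1, cytochrome c, caspase-9, procaspase-3, dATP; medium: pH 7.5 Hepes buffer with CHAPS, BSA, DTT; also added: cytochrome c and DEVD-Rh110 substrate; timing: 30 min plus 50 min, RT; signal: Rh110 fluorescence intensity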
SENP7 inh = blocks the human protease SENP7; Q9BQF6; recombinant SENP7, Z-RLRGG-aminoluciferin luminescence, 40 min; inhibition, % at 5 µM; 330,000 compounds, 1.5% hits; AID 434973;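 active means inhibition above about 50% at the single test dose, limit read from the data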
SENP8 confirm = confirmation of human SENP8 protease inhibitors; AID 488912; shares compounds with SENP7 inh; 6,200 compounds, 40% hits; inhibition, % at 12.5 µM; Recombinant SENP8, Z-RLRGG-aminoluciferin luminescence, 60 min;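 active means mean inhibition across replicates above about 50%, limit read from the data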
SENP6 conf = human SENP6 inhibition, confirmed | shares compounds with SENP7 inh | recombinant SENP6, Z-RLRGG-aminoluciferin luminescence | inhibition, % at 12.5 µM | 6,200 compounds, 58% hits | AID 488915
SENP7 confirm = human SENP7 inhibition, confirmed. shares compounds with SENP7 inh. recombinant SENP7, Z-RLRGG-aminoluciferin luminescence, 40 min. inhibition, % at 12.5 µM. 6,200 compounds, 69% hits. AID 488917
Casp3 SENP sel = selectivity test for SENP inhibitors: human caspase-3 inhibition. shares compounds with SENP7 inh. purified caspase-3, Z-DEVD-aminoluciferin luminescence, 60 min. inhibition, % at 12.5 µM. 6,200 compounds, 60% hits. AID 488918;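 active means mean inhibition above about 50%, limit read from the data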
Target sequence (P42574 28-227 limits assumed): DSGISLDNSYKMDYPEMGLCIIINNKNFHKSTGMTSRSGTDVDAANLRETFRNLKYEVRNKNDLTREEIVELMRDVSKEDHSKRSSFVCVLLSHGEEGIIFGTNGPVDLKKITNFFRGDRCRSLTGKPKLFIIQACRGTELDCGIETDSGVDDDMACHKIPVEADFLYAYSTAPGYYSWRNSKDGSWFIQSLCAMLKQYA
SENP luc ctr = luminescence interference (SENP counter-screen); shares compounds with SENP7 inh; Pre-incubated SENP8/Z-RLRGG-aminoluciferin, luciferase luminescence interference; inhibition, % at 12.5 µM; 6,200 compounds, 39% hits;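 active means mean inhibition above about 50% when retested at one dose, limit read from the data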
Of the large screens only hits and unclear results are named; the others gave an inactive call (follow-up assays come after a bar, where shown).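 How the source made its calls, unless noted: active means mean inhibition above about 50% in the one-dose retest (limit read from the data); inactive means the rest.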

Fc1ccccc1COc1ccc(C(=S)N2CCCC2)cc1	SENP6 block 58, SENP8 block-1 64 | SENP8 confirm inactive | SENP6 conf inactive | SENP7 confirm 60 | Casp3 SENP sel inactive | SENP luc ctr inactive
COC(=O)[C@H](Cc1ccccc1)NC(=O)/C=C/[C@H]1O[C@@H](n2ccc(=O)[nH]c2=O)[C@H](O)[C@@H]1O	none (no result: SENP6 block, SENP8 block-1, Apaf1 inhib, SENP7 inh)
COc1ccc2oc(-c3ccncc3)cc(=O)c2c1	none (no result: SENP6 block, SENP8 block-1, Apaf1 inhib, SENP7 inh)
c1coc(-c2nc3ccccc3nc2-c2ccco2)c1	none
O=c1oc2cc(O)ccc2c2oc3cc(O)ccc3c12	SENP6 block 74, SENP8 block-1 69 | SENP8 confirm inactive | SENP6 conf inactive | SENP7 confirm 89 | Casp3 SENP sel 63 | SENP luc ctr inactive
Cc1ccccc1C(=O)O/N=C(\N)Cc1cccs1	SENP6 block 51, SENP7 inh 61 | SENP8 confirm 52 | SENP6 conf inactive | SENP7 confirm 81 | Casp3 SENP sel 76 | SENP luc ctr 55
COc1ccc(N/C=C/C(=O)c2ccccc2)cc1	SENP6 block 94.4, SENP8 block-1 94.6, SENP7 inh 96.4 | SENP8 confirm inactive | SENP6 conf 93.0 | SENP7 confirm 103.1 | Casp3 SENP sel 97.1 | SENP luc ctr inactive
O=C(c1ccc(-c2nnc(-c3ccccc3)o2)cc1)N1CCCCCC1	SENP6 block 96.1, SENP8 block-1 88.3, SENP7 inh 93.1 | SENP8 confirm inactive | SENP6 conf inactive | SENP7 confirm 59.9 | Casp3 SENP sel 69.2 | SENP luc ctr inactive
Cc1cc(NS(=O)(=O)c2ccc(NC(=O)Nc3ccccc3)cc2)no1	SENP6 block 53.8 | SENP8 confirm inactive | SENP6 conf inactive | SENP7 confirm 67.1 | Casp3 SENP sel 68.8 | SENP luc ctr inactive
CCOC(=O)C1=CCN(S(=O)(=O)c2ccc(C)cc2)C1c1ccc(CC)cc1 (centres undefined)	none (no result: SENP6 block, SENP8 block-1, Apaf1 inhib, SENP7 inh)
COc1cc(NC(=O)C[n+]2ccc(C(=O)c3ccccc3)cc2)cc(OC)c1	none
CCN(CC(=O)NCc1cccs1)S(=O)(=O)c1cccc(Br)c1	none
CCOc1ccc(NC(=O)c2ccncc2)cc1	SENP6 block 60 | SENP8 confirm inactive | SENP6 conf inactive | SENP7 confirm inactive | Casp3 SENP sel inactive | SENP luc ctr inactive
Cc1ccc(S(=O)(=O)/N=C2/C=C(Sc3ncn[nH]3)C(=O)c3ccccc32)cc1	none (no result: SENP6 block, SENP8 block-1, Apaf1 inhib, SENP7 inh)
CC(C)n1nnc(-c2ccc(OCc3ccccc3F)cc2)n1	SENP6 block 90, SENP8 block-1 90, SENP7 inh 90 | SENP8 confirm inactive | SENP6 conf 91 | SENP7 confirm 100 | Casp3 SENP sel 82 | SENP luc ctr 62
Nc1ccn(C2OC(COP(=O)(O)O)C(O)C2O)c(=O)n1 (centres undefined)	none (no result: SENP6 block, SENP8 block-1, Apaf1 inhib, SENP7 inh)
O=[N+]([O-])c1ccc(CN2[C@H](COCc3ccccc3)[C@@H](N3CCCC3)CS2(=O)=O)cc1	none (no result: SENP6 block, SENP8 block-1, Apaf1 inhib, SENP7 inh)
CCCCCCNCC(=O)N1CCC(Cc2ccccc2)CC1	none
CCN1CCN(Cc2ccc(NC(=O)c3cc(NC(=O)c4ccno4)cc(OC)c3)cc2C(F)(F)F)CC1	none
COC(=O)C1CCN(C(=O)c2cc(S(=O)(=O)N3CCCCC3)ccc2Cl)CC1	none
CCOC(=O)C1=CCN(S(=O)(=O)c2ccccc2Br)C1c1ccccc1 (centres undefined)	none (no result: SENP6 block, SENP8 block-1, Apaf1 inhib, SENP7 inh)
O=C(O)/C=C/c1cccc(NC(=O)c2ccccc2)c1	SENP6 block 72.3, SENP7 inh 69.4 | SENP8 confirm 69.1 | SENP6 conf 66.0 | SENP7 confirm 89.9 | Casp3 SENP sel 90.9 | SENP luc ctr 70.6
COc1cccc(C(=O)O/N=C(\N)c2ccccn2)c1	SENP6 block 97, SENP8 block-1 95, SENP7 inh 98 | SENP8 confirm 97 | SENP6 conf 98 | SENP7 confirm 102 | Casp3 SENP sel 98 | SENP luc ctr 98
O=C(N/N=C/c1ccncc1)c1ccccn1	none
O=C1CCC(=O)c2ccc3c4c(ccc1c24)CC3	none (no result: SENP6 block, SENP8 block-1, Apaf1 inhib, SENP7 inh)
CCOC(=O)[C@H]1[C@H]2COc3ccc(OC)cc3[C@@H]2N2C(=O)CN(Cc3ccc(OC)cc3)C(=O)[C@@]12C	none
N#Cc1ccsc1NC(=O)COC(=O)c1ccc(Br)o1	none
CC(C)C(=O)Nc1ccc2nn(-c3ccc(F)cc3)nc2c1	SENP6 block 71.3, SENP8 block-1 53.1, SENP7 inh 85.0 | SENP8 confirm inactive | SENP6 conf inactive | SENP7 confirm 65.6 | Casp3 SENP sel inactive | SENP luc ctr inactive
CC(=O)Nc1ccc(-c2nc3ccccc3c(=O)o2)cc1	none
COc1cccc2cc(-c3cn4ccc(C)cc4n3)c(=O)oc12	SENP7 inh 50 | SENP8 confirm inactive | SENP6 conf inactive | SENP7 confirm inactive | Casp3 SENP sel inactive | SENP luc ctr inactive
CSc1ccc(CN2CCC(C)(Oc3ccccc3)C2)cc1 (centres undefined)	none (no result: SENP6 block, SENP8 block-1, Apaf1 inhib, SENP7 inh)
CCOC(=O)c1ccc(N/C=C/C(=O)c2ccco2)cc1	SENP6 block 85, SENP8 block-1 83 | SENP8 confirm 69 | SENP6 conf 71 | SENP7 confirm 85 | Casp3 SENP sel 88 | SENP luc ctr inactive
C/C(=N/Nc1ccccc1[N+](=O)[O-])c1ccc([N+](=O)[O-])cc1	none
Cc1c(C(=O)O)[nH]c2c1C(=O)CC(c1ccc(Cl)cc1)C2 (centres undefined)	SENP7 inh 90.4 | SENP8 confirm inactive | SENP6 conf inactive | SENP7 confirm inactive | Casp3 SENP sel inactive | SENP luc ctr inactive
O=S(=O)(/N=C(/Nc1nc2ccccc2s1)c1ccccc1)c1ccccc1	SENP6 block 72, SENP8 block-1 60 | SENP8 confirm inactive | SENP6 conf inactive | SENP7 confirm inactive | Casp3 SENP sel inactive | SENP luc ctr inactive
S=C1c2ccccc2CN1c1ccccc1	none
COc1ccc(-c2nc3ccc([N+](=O)[O-])cc3[nH]2)cc1	none (no result: SENP6 block, SENP8 block-1, Apaf1 inhib, SENP7 inh)
